From ChEMBL document CHEMBL2062453, “Lead optimization through VLAK protocol: new annelated pyrrolo-pyrimidine derivatives as antitumor agents” (2012)

Tests used:
Assay type in all cases: functional
CCRF-CEM = test: Cytotoxicity against human CCRF-CEM cells assessed as cell growth at 10 uM after 48 hrs by SRB assay relative to control; conditions: read-out: Activity
Summary of the method: (§1)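 NCI primary screen of about 60 human tumour lines. Cells inoculated and preincubated, then a single test concentration added and cultures incubated 48 h. Result given as percent growth (G%) of treated versus untreated control cells.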

HL-60(TB) = test: Cytotoxicity against human HL-60(TB) cells assessed as cell growth at 10 uM after 48 hrs by SRB assay relative to control; conditions: HL-60, 48 h, read-out: Activity
K562 = test: Cytotoxicity against human K562 cells assessed as cell growth at 10 uM after 48 hrs by SRB assay relative to control; conditions: K562, 48 h, read-out: Activity; summary of the method: as §1
RPMI-8226 = test: Cytotoxicity against human RPMI8226 cells assessed as cell growth at 10 uM after 48 hrs by SRB assay relative to control; conditions: RPMI-8226, 48 h, read-out: Activity
HOP-62 = test: Cytotoxicity against human HOP62 cells assessed as cell growth at 10 uM after 48 hrs by SRB assay relative to control; conditions: HOP-62, 48 h, read-out: Activity; summary of the method: as §1
HOP-92 = test: Cytotoxicity against human HOP92 cells assessed as cell growth at 10 uM after 48 hrs by SRB assay relative to control; conditions: HOP-92, 48 h, read-out: Activity; summary of the method: as §1
NCI-H23 = test: Cytotoxicity against human NCI-H23 cells assessed as cell growth at 10 uM after 48 hrs by SRB assay relative to control; conditions: NCI-H23, 48 h, read-out: Activity
NCI-H522 = test: Cytotoxicity against human NCI-H522 cells assessed as cell growth at 10 uM after 48 hrs by SRB assay relative to control; conditions: NCI-H522, 48 h, read-out: Activity
COLO 205 = test: Cytotoxicity against human COLO205 cells assessed as cell growth at 10 uM after 48 hrs by SRB assay relative to control; conditions: COLO 205, 48 h, read-out: Activity; summary of the method: as §1
HT-29 = test: Cytotoxicity against human HT-29 cells assessed as cell growth at 10 uM after 48 hrs by SRB assay relative to control; conditions: HT-29, 48 h, read-out: Activity; summary of the method: as §1
SW-620 = test: Cytotoxicity against human SW620 cells assessed as cell growth at 10 uM after 48 hrs by SRB assay relative to control; conditions: SW-620, 48 h, read-out: Activity
Summary of the method: (§2)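 NCI single-dose primary screen across about 60 human tumour lines. Each line was inoculated and preincubated on microtiter plates, then exposed to one concentration of agent for 48 h. Growth is reported as percent growth (G%) of treated cells versus untreated control cells.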

SNB-19 = test: Cytotoxicity against human SNB19 cells assessed as cell growth at 10 uM after 48 hrs by SRB assay relative to control; conditions: SNB-19, 48 h, read-out: Activity
Malme-3M = test: Cytotoxicity against human MALME-3M cells assessed as cell growth at 10 uM after 48 hrs by SRB assay relative to control; conditions: read-out: Activity; summary of the method: as §1
M14 = test: Cytotoxicity against human M14 cells assessed as cell growth at 10 uM after 48 hrs by SRB assay relative to control; conditions: M14, 48 h, read-out: Activity; summary of the method: as §1
MDA-MB-435 = test: Cytotoxicity against human MDA-MB-435 cells assessed as cell growth at 10 uM after 48 hrs by SRB assay relative to control; conditions: MDA-MB-435, 48 h, read-out: Activity
SK-MEL-5 = test: Cytotoxicity against human SK-MEL-5 cells assessed as cell growth at 10 uM after 48 hrs by SRB assay relative to control; conditions: SK-MEL-5, 48 h, read-out: Activity
UACC-257 = test: Cytotoxicity against human UACC257 cells assessed as cell growth at 10 uM after 48 hrs by SRB assay relative to control; conditions: UACC-257, 48 h, read-out: Activity; summary of the method: as §2
UACC-62 = test: Cytotoxicity against human UACC62 cells assessed as cell growth at 10 uM after 48 hrs by SRB assay relative to control; conditions: UACC-62, 48 h, read-out: Activity; summary of the method: as §2
IGROV-1 = test: Cytotoxicity against human IGROV1 cells assessed as cell growth at 10 uM after 48 hrs by SRB assay relative to control; conditions: IGROV-1, 48 h, read-out: Activity; summary of the method: as §1
OVCAR-3 = test: Cytotoxicity against human OVCAR3 cells assessed as cell growth at 10 uM after 48 hrs by SRB assay relative to control; conditions: OVCAR-3, 48 h, read-out: Activity
OVCAR-8 = test: Cytotoxicity against human OVCAR8 cells assessed as cell growth at 10 uM after 48 hrs by SRB assay relative to control; conditions: OVCAR-8, 48 h, read-out: Activity
786-0 = test: Cytotoxicity against human 786-0 cells assessed as cell growth at 10 uM after 48 hrs by SRB assay relative to control; conditions: 786-0, 48 h, read-out: Activity; summary of the method: as §1
CAKI-1 = test: Cytotoxicity against human Caki1 cells assessed as cell growth at 10 uM after 48 hrs by SRB assay relative to control; conditions: CAKI-1, 48 h, read-out: Activity; summary of the method: as §1
SN12C = test: Cytotoxicity against human SN12C cells assessed as cell growth at 10 uM after 48 hrs by SRB assay relative to control; conditions: read-out: Activity
Hs-578T = test: Cytotoxicity against human Hs578T cells assessed as cell growth at 10 uM after 48 hrs by SRB assay relative to control; conditions: read-out: Activity; summary of the method: as §1
BT-549 = test: Cytotoxicity against human BT549 cells assessed as cell growth at 10 uM after 48 hrs by SRB assay relative to control; conditions: BT-549, 48 h, read-out: Activity; summary of the method: as §1
T47D = test: Cytotoxicity against human T47D cells assessed as cell growth at 10 uM after 48 hrs by SRB assay relative to control; conditions: read-out: Activity; summary of the method: as §2

Compound | growth at 10 µM (CCRF-CEM) [%] | growth at 10 µM (HL-60(TB)) [%] | growth at 10 µM (K562) [%] | growth at 10 µM (RPMI-8226) [%] | growth at 10 µM (HOP-62) [%] | growth at 10 µM (HOP-92) [%] | growth at 10 µM (NCI-H23) [%] | growth at 10 µM (NCI-H522) [%] | growth at 10 µM (COLO 205) [%] | growth at 10 µM (HT-29) [%] | growth at 10 µM (SW-620) [%] | growth at 10 µM (SNB-19) [%] | growth at 10 µM (Malme-3M) [%] | growth at 10 µM (M14) [%] | growth at 10 µM (MDA-MB-435) [%] | growth at 10 µM (SK-MEL-5) [%] | growth at 10 µM (UACC-257) [%] | growth at 10 µM (UACC-62) [%] | growth at 10 µM (IGROV-1) [%] | growth at 10 µM (OVCAR-3) [%] | also measured
CCOC(=O)CCCn1c(C)c(C)c2c1N=C(SC)N1CC(=O)N=C21 | 100 | 94 | 94 | 95 | 112 | 89 | 117 | 97 | 132 | 109 | 110 | 108 | 119 | 106 | 122 | 100 | 111 | 106 | 98 | 162 | growth at 10 µM (OVCAR-8): 113%; growth at 10 µM (786-0): 113%; growth at 10 µM (CAKI-1): 108%; growth at 10 µM (SN12C): 110%; growth at 10 µM (Hs-578T): 120%; growth at 10 µM (BT-549): 119%; growth at 10 µM (T47D): 95%
CSC1=Nc2c(c(C)c(C)n2CCCC(=O)O)C2=NC(=O)CN12 | 105 | 95 | 93 | 110 | 98 | 92 | 109 | 94 | 137 | 108 | 110 | 107 | 115 | 110 | 119 | 101 | 120 | 111 | 101 | 113 | growth at 10 µM (OVCAR-8): 111%; growth at 10 µM (786-0): 109%; growth at 10 µM (CAKI-1): 112%; growth at 10 µM (SN12C): 115%; growth at 10 µM (Hs-578T): 114%; growth at 10 µM (BT-549): 105%; growth at 10 µM (T47D): 103%
CCOC(=O)CCCn1c2c(c(C)c1-c1ccccc1)C1=NC(=O)CN1C(SC)=N2 | 71 | 90 | 90 | 81 | 111 | 80 | 110 | 92 | 129 | 103 | 110 | 106 | 116 | 107 | 111 | 78 | 113 | 95 | 105 | 110 | growth at 10 µM (OVCAR-8): 99%; growth at 10 µM (786-0): 100%; growth at 10 µM (CAKI-1): 100%; growth at 10 µM (SN12C): 127%; growth at 10 µM (Hs-578T): 112%; growth at 10 µM (BT-549): 107%; growth at 10 µM (T47D): 88%
